These results are taken from PMC12377187 (RSC Advances, 2025).

In assay [1] the test system is MDA-MB-231 – human breast cancer cell line. Kind of assay: MTT cytotoxicity, MDA-MB-231 cell line. As to conditions: MDA-MB-231, 72 h, read-out: IC50 MDA-MB-231. It is filed as cell-based. An outline of the steps: (§1)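 Cells seeded at 5000 per well in Eagle's MEM with 10% fetal calf serum, 2 mM L-glutamine, penicillin and streptomycin, then pre-incubated 24 h at 37 °C, 5% CO2. A concentration series of test compound in DMSO, with a reference drug, was applied for 72 h. MTT added for 4 h at 37 °C, formazan dissolved in ethanol, OD read at 570 nm. Inhibition calculated against blank and control absorbances.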

The test system of assay [2] is RD – rhabdomyosarcoma cell line. Kind of assay: MTT cytotoxicity, RD cell line. It is filed as cell-based. Particulars: 72 h. An outline of the steps:
as §1

Assay [3] concerns SW620 cell line. As to conditions: cited from earlier work.
Assay [4] has as its system HT-29 cell line. Particulars: cited from earlier work.
Setting [5] is: Rhabdomyosarcoma cell, read-out: IC50 RD, MTT, 72 h, mean ± SD.
Where [6] appears, read: read-out: IC50 RD, MTT, mean ± SD.

For orientation: IC50 means the concentration needed to halve the response being measured.

Like-named read-outs stand apart in the source and are kept apart here.

For the molecule `COc1cccc(C=Nn2c(-c3ccccc3)nc3ccc(Cl)cc3c2=O)c1` [Compound 18, 6-Chloro-3-((3-methoxybenzylidene)amino)-2-phenyl-4(3H)-quinazolone], the figures for the IC50 in assay [1] and in assay [2] (setting [5]) were 329 ± 47.2 µM and 84.8 ± 9.35 µM, respectively.

For `O=c1c2cc(Cl)ccc2nc(-c2ccccc2)n1N=Cc1ccc(Br)cc1O` [Compound 7, 3-((4-Bromo-2-hydroxybenzylidene)amino)-6-chloro-2-phenyl-4(3H)-quinazolone], the 50% inhibitory concentration (IC50) in assay [1] was 8.79 ± 0.34 µM; in assay [2] (setting [5]), 50 to 55 µM; in assay [2] (setting [6]), 51.6 ± 1.19 µM.

Turning to `O=c1c2cc(Cl)ccc2nc(-c2ccccc2)n1N=Cc1ccccc1O` [Compound 19, 6-Chloro-3-((2-hydroxybenzylidene)amino)-2-phenyl-4(3H)-quinazolone], the values for the IC50 in assay [1] and in assay [2] (setting [5]) were 37.5 ± 0.63 µM and 51.1 ± 0.99 µM, respectively.

Regarding `O=c1c2cc(Cl)ccc2nc(-c2ccccc2)n1N=Cc1c(F)cccc1Cl` [Compound 5, 6-Chloro-3-((2-chloro-6-fluorobenzylidene)amino)-2-phenyl-4(3H)-quinazolone], the results for the IC50 in assay [1] and in assay [2] (setting [5]) were 148 ± 5.64 µM and 14.7 ± 0.68 µM, respectively.

Turning to `O=c1c2cc(Cl)ccc2nc(-c2ccccc2)n1N=Cc1ccc2c(c1)OCO2` [Compound 6, 3-((Benzo[d][1,3]dioxol-5-ylmethylene)amino)-6-chloro-2-phenyl-4(3H)-quinazolone], the IC50 in assay [1] is 10.6 ± 0.67 µM; in assay [2] (setting [5]) it was 50 to 55 µM; in assay [2] (setting [6]), 54.5 ± 0.81 µM.

For `O=c1c2cc(Cl)ccc2nc(-c2ccccc2)n1N=Cc1ccc(F)cc1` [Compound 4, 6-Chloro-3-((4-fluorobenzylidene)amino)-2-phenyl-4(3H)-quinazolone], the IC50 was 21.6 ± 1.11 µM in assay [1] and 235 ± 8.29 µM in assay [2] (setting [5]).

As to `O=c1c2cc(Cl)ccc2nc(-c2ccccc2)n1N=Cc1cccc(O)c1` [Compound 9, 6-Chloro-3-((3-hydroxybenzylidene)amino)-2-phenyl-4(3H)-quinazolone], the IC50 was determined as 84.4 ± 1.26 µM in assay [1] and 254 ± 14.2 µM in assay [2] (setting [5]).

As to `CC(=O)O[C@H]1C(=O)[C@@]2(C)[C@H]([C@H](OC(=O)c3ccccc3)[C@]3(O)C[C@H](OC(=O)[C@H](O)[C@@H](NC(=O)c4ccccc4)c4ccccc4)C(C)=C1C3(C)C)[C@]1(OC(C)=O)CO[C@@H]1C[C@@H]2O` [PTX, paclitaxel, reference compound], the values for the IC50 in assay [1] and in assay [2] (setting [5]) were 0.04 ± 0.02 µM and 0.58 ± 0.01 µM, respectively.

Take `O=c1c2cc(Cl)ccc2nc(-c2ccccc2)n1N=Cc1ccco1` [Compound 15, 6-Chloro-3-((furan-2-ylmethylene)amino)-2-phenyl-4(3H)-quinazolone]: the IC50 in assay [1] stood at 56.6 ± 5.37 µM; in assay [2] (setting [5]), 38.6 ± 1.07 µM.

For the molecule `O=c1[nH]cc(F)c(=O)[nH]1` [fluorouracil], in assay [3], the “inhibitory activity against SW620” value is 57.3%. Also, in assay [4], the “inhibitory activity against HT-29” value was 34.1%.

Consider `O=c1c2cc(Cl)ccc2nc(-c2ccccc2)n1N=Cc1ccc([N+](=O)[O-])cc1` [Compound 2, 6-Chloro-3-((4-nitrobenzylidene)amino)-2-phenyl-4(3H)-quinazolone], for which the concentration for half-maximal inhibition (IC50) is 104 ± 3.63 µM in assay [1] and 151 ± 2.06 µM in assay [2] (setting [5]).

With `O=c1c2cc(Cl)ccc2nc(-c2ccccc2)n1N=Cc1ccc(Cl)cc1Cl` [Compound 11, 6-Chloro-3-((2,4-dichlorobenzylidene)amino)-2-phenyl-4(3H)-quinazolone], the results for the IC50 in assay [1] and in assay [2] (setting [5]) were 99.4 ± 1.76 µM and 251 ± 25.5 µM, respectively.

`O=c1c2cc(Cl)ccc2nc(-c2ccccc2)n1N=Cc1cccnc1` [Compound 14, 6-Chloro-2-phenyl-3-((pyridin-3-ylmethylene)amino)-4(3H)-quinazolone]: the IC50 in assay [1] was found to be 262 ± 43.9 µM; in assay [2] (setting [5]), 136 ± 17 µM.

As for `CN(C)c1ccc(C=Nn2c(-c3ccccc3)nc3ccc(Cl)cc3c2=O)cc1` [Compound 8, 6-Chloro-3-((4-(dimethylamino)benzylidene)amino)-2-phenyl-4(3H)-quinazolone], the IC50 in assay [1] was determined as 101 ± 3.75 µM; in assay [2] (setting [5]), 198 ± 18.9 µM.

Consider `CCOc1ccc(C=Nn2c(-c3ccccc3)nc3ccc(Cl)cc3c2=O)cc1` [Compound 17, 6-Chloro-3-((4-ethoxybenzylidene)amino)-2-phenyl-4(3H)-quinazolone], for which the results for the IC50 in assay [1] and in assay [2] (setting [5]) were 194 ± 8.83 µM and 376 ± 8.08 µM, respectively.

Turning to `COc1ccc(C=Nn2c(-c3ccccc3)nc3ccc(Cl)cc3c2=O)cc1OC` [Compound 13, 6-Chloro-3-((3,4-dimethoxybenzylidene)amino)-2-phenyl-4(3H)-quinazolone], the IC50 was determined as 139 ± 4.04 µM in assay [1] and 130 ± 10.4 µM in assay [2] (setting [5]).

Turning to `COc1ccc(C=Nn2c(-c3ccccc3)nc3ccc(Cl)cc3c2=O)cc1O` [Compound 20, 6-Chloro-3-((3-hydroxy-4-methoxybenzylidene)amino)-2-phenyl-4(3H)-quinazolone], the IC50 stood at 198 ± 13.3 µM in assay [1] and 48.1 ± 3.97 µM in assay [2] (setting [5]).

In the case of `O=c1c2cc(Cl)ccc2nc(-c2ccccc2)n1N=Cc1cccc([N+](=O)[O-])c1` [Compound 16, 6-Chloro-3-((3-nitrobenzylidene)amino)-2-phenyl-4(3H)-quinazolone], the IC50 came to 301 ± 27.1 µM in assay [1] and 82.3 ± 1.99 µM in assay [2] (setting [5]).

On to `O=c1c2cc(Cl)ccc2nc(-c2ccccc2)n1N=Cc1ccccc1` [Compound 21, 3-(Benzylideneamino)-6-chloro-2-phenyl-4(3H)-quinazolone], for which the results for the concentration for half-maximal inhibition (IC50) in assay [1] and in assay [2] (setting [5]) were 121 ± 9.35 µM and 143 ± 12.7 µM, respectively.

As to `CCOc1ccc(C=Nn2c(-c3ccccc3)nc3ccc(Cl)cc3c2=O)cc1O` [Compound 10, 6-Chloro-3-((4-ethoxy-3-hydroxybenzylidene)amino)-2-phenyl-4(3H)-quinazolone], the half-inhibitory concentration (IC50) was determined as 85.5 ± 2.32 µM in assay [1] and 430 ± 72.9 µM in assay [2] (setting [5]).

Take `O=c1c2cc(Cl)ccc2nc(-c2ccccc2)n1N=Cc1ccc(Cl)c(Cl)c1` [Compound 3, 6-Chloro-3-((3,4-dichlorobenzylidene)amino)-2-phenyl-4(3H)-quinazolone]: the results for the IC50 in assay [1] and in assay [2] (setting [5]) were 91.5 ± 1.47 µM and 246 ± 24.3 µM, respectively.

`O=c1c2cc(Cl)ccc2nc(-c2ccccc2)n1N=Cc1ccccc1Cl` [Compound 12, 6-Chloro-3-((2-chlorobenzylidene)amino)-2-phenyl-4(3H)-quinazolinone]: the IC50 in assay [1] was determined as 321 ± 51.8 µM; in assay [2] (setting [5]), 126 ± 6.2 µM.
